Results taken from ChEMBL document CHEMBL1139439, “Folate-synthesizing enzyme system as target for development of inhibitors and inhibitor combinations against Candida albicans-synthesis and biological activity of new 2,4-diaminopyrimidines and 4'-substituted 4-aminodiphenyl sulfones” (J Med Chem, 2004).
Converted amounts (≈) assume the structure as drawn.

Legend:
[1] = system: Candida albicans; test: Inhibitory effect on Candida albicans YEM27 quad deletion Strain; format: functional
Method in brief: (§1)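 MICs were determined by serial dilution in RPMI medium. MIC is the lowest concentration giving culture turbidity ≤20% of the control culture.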

[2] = system: Candida albicans; test: Inhibitory effect on Candida albicans YEM15 CDR1CDR2up Strain; format: functional; method in brief: as §1
[3] = target: T1, Dihydrofolate reductase (Candida albicans, UniProt P22906); test: Inhibitory activity against cell free dihydrofolate reductase (DHFR) from Candida albicans; settings: read-out: I50
T1 sequence (P22906 whole entry): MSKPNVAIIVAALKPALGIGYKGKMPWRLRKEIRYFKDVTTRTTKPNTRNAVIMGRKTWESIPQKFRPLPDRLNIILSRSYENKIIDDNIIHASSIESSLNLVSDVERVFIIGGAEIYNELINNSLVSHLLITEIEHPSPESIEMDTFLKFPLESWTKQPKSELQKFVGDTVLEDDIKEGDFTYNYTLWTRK

[4] = system: Candida albicans; test: Inhibitory effect on Candida albicans wild type YEM14 Strain; format: functional; method in brief: as §1
[5] = system: Candida albicans; test: Inhibitory effect on Candida albicans YEM13 BENup Strain; format: functional; method in brief: as §1
[6] = system: Candida albicans; test: Inhibitory effect on Candida albicans YEM12 Strain; format: functional; method in brief: as §1
[7] = system: Nakaseomyces glabratus; test: Inhibitory effect on Candida glabrata YEM216 pCDR1pCDR2pBEN YEM75 WT Strain; format: functional
Method in brief: (§2)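 For C. glabrata strains, MICs were determined by serial dilution in RPMI medium and read after 48 h. MIC is the lowest concentration giving turbidity ≤20% of the control culture.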

[8] = target: T2, Dihydrofolate reductase (Rattus norvegicus, UniProt Q920D2); test: (§3) Inhibitory activity against cell free dihydrofolate reductase (DHFR) from rat; settings: read-out: I50
T2 sequence (Q920D2 whole entry): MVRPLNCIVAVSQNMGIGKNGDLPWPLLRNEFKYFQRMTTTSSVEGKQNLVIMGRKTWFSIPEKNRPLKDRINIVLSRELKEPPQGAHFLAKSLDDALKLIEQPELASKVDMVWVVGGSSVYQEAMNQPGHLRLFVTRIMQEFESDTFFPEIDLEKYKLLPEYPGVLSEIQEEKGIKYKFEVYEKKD
Method in brief: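 Commercially sourced rat DHFR was preincubated 5 min at 25 °C with 0.1 mM NADPH and varying inhibitor in 0.1 M Tris, pH 7.24. The reaction was started with 0.03 mM dihydrofolate and followed as the fall in absorbance at 340 nm over time. I50 was taken as the inhibitor concentration halving reaction velocity, fitted by nonlinear regression.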

[9] = system: Nakaseomyces glabratus; test: Inhibitory effect on Candida glabrata YEM88 CgCDR1 CgCDR2up Strain; format: functional; method in brief: as §2
[10] = system: Nakaseomyces glabratus; test: Inhibitory effect on Candida glabrata YEM75 WT Strain; format: functional; method in brief: as §2
[11] = system: Candida albicans; test: Inhibitory effect on Candida albicans wild type YEM30 Strain; format: functional; method in brief: as §1
[12] = system: Nakaseomyces glabratus; test: IInhibitory effect on Candida glabrata YEM75 WT Strain; format: functional; method in brief: as §2
[13] = target: T2, Dihydrofolate reductase; test: as §3; settings: read-out: I50; remark: listed apart in the source
[14] = Inhibitory activity against dihydropteroic acid synthase (SYN) from candida albicans; settings: read-out: I50
Method in brief: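 Partially purified SYN extract was prepared from C. albicans ATCC 11651 and incubated with sulfones at pH 8.4. Periodic samples were quenched with trichloroacetic acid, and folate formed was quantified by bioassay with folate-requiring Streptococcus faecium. I50 is the concentration giving a 50% decrease in dihydropteroic acid production versus the uninhibited control.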

[15] = Inhibitory activity against dihydropteroic acid synthase (SYN) from Escherichia coli; settings: read-out: I50
[16] = Inhibitory activity against dihydropteroic acid synthase (SYN) from Mycobacterium lufu (DDS resistant); settings: read-out: I50
[17] = Inhibitory activity against dihydropteroic acid synthase (SYN) from Mycobacterium lufu (DDS sensitive); settings: read-out: I50
[18] = target: T3, Dihydropteroate synthetase, putative (Plasmodium berghei str. ANKA, UniProt A0A113T0T6); test: (§4) Inhibitory activity against dihydropteroic acid synthase (SYN) from Plasmodium berghei; settings: read-out: I50
T3 sequence (A0A113T0T6 whole entry): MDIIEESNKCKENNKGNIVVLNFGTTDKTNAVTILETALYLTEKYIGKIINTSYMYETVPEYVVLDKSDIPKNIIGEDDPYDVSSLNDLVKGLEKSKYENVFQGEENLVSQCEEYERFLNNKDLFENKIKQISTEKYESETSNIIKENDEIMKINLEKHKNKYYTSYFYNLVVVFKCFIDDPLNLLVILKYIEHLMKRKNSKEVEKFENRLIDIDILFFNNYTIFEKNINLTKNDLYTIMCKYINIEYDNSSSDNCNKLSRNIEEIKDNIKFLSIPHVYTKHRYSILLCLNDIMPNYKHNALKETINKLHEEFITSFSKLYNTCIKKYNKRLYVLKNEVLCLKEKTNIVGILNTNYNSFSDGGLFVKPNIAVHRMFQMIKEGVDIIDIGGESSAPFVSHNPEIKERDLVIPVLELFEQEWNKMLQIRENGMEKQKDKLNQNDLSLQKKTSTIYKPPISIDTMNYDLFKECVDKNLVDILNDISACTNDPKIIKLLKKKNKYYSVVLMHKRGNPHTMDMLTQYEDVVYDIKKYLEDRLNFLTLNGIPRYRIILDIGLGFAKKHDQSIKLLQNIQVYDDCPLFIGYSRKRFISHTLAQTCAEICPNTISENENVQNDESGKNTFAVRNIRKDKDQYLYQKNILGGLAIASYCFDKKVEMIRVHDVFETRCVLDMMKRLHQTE

[19] = target: Dihydrofolate reductase (Mycobacterium lufu); test: Inhibitory activity against cell free dihydrofolate reductase (DHFR) from Mycobacterium lufu
[20] = target: T4, Dihydropteroate synthetase, putative (Plasmodium berghei str. ANKA) (UniProt A0A113T0T6); test: as §4
T4 sequence (whole entry): T3 sequence (A0A113T0T6 whole entry)

Row | SMILES | MIC [1] [µg/mL] | MIC [2] [µg/mL] | IC50 [3] [µM] | MIC [4] [µg/mL] | MIC [5] [µg/mL] | MIC [6] [µg/mL] | MIC [11] [µg/mL] | IC50 [14] [µM] | IC50 [15] [µM] | IC50 [16] [µM] | IC50 [17] [µM] | IC50 [18] [µM] | further results
1 | COc1cc(OC)cc(N2C3CCC2CC(c2cnc(N)nc2N)C3)c1 (centres undefined) | 1 (≈ 2.81 µM) | > 64 | 0.026 | 64 (≈ 180 µM) | > 64 | 16 (≈ 45 µM) | 32 (≈ 90 µM) |  |  |  |  |  | MIC [7]: 4 µg/mL (≈ 11.3 µM); IC50 [8]: 0.084 µM; MIC [9]: 32 µg/mL (≈ 90 µM); MIC [10]: 4 µg/mL (≈ 11.3 µM)
2 | COc1cc(Cc2cnc(N)nc2N)ccc1OCCNc1ccc(S(=O)(=O)c2ccc(N)cc2)cc1 | > 64 | > 64 | 0.34 | > 64 | > 64 | > 64 | > 64 |  |  |  |  |  | MIC [12]: > 64 µg/mL; IC50 [13]: 7.23 µM; MIC [7]: > 64 µg/mL; MIC [9]: > 64 µg/mL
3 | Nc1ccc(S(=O)(=O)c2ccccc2)cc1 |  |  |  |  |  |  |  | 13.3 | 116 | 12 | 12.1 | 104 | 
4 | Nc1ncc(NCc2ccccc2)c(N)n1 |  |  | 7.94 |  |  |  |  |  |  |  |  |  | IC50 [13]: 58.2 µM; I50 [19]: 105 uM l-1
5 | COc1cc(Cc2cnc(N)nc2N)ccc1OCCCCN1C(=O)c2ccccc2C1=O | > 64 | > 64 | 0.031 | > 64 | > 64 | > 64 | > 64 |  |  |  |  |  | IC50 [13]: 1.81 µM; MIC [7]: > 64 µg/mL; MIC [9]: > 64 µg/mL; MIC [10]: > 64 µg/mL
6 | Cc1ccc(S(=O)(=O)c2ccc(N)cc2)cc1 |  |  |  |  |  |  |  | 10.1 | 89.9 | 5.92 | 8.08 | 48 | 
7 | Nc1ccc(S(=O)(=O)c2ccc(N)cc2)cc1 [DAPSONE] |  |  |  |  |  |  |  | 1.78 | 34.4 | 1.18 | 1.2 | 12.4 | 
8 | CNc1ccc(S(=O)(=O)c2ccc(N)cc2)cc1 |  |  |  |  |  |  |  | 2.81 | 46.2 | 2 | 1.29 | 26.7 | 
9 | OC(Cn1cncn1)(Cn1cncn1)c1ccc(F)cc1F [FLUCONAZOLE] | ≤ 0.25 | 64 (≈ 209 µM) |  | 64 (≈ 209 µM) | 64 (≈ 209 µM) | 1 (≈ 3.27 µM) | 2 (≈ 6.53 µM) |  |  |  |  |  | 
10 | CN(C)c1ccc(S(=O)(=O)c2ccc(N)cc2)cc1 |  |  |  |  |  |  |  | 3.83 |  | 2.04 | 1.76 | 21.5 | 
11 | Nc1ncc(OCc2cccc3ccccc23)c(N)n1 | 32 (≈ 120 µM) | > 64 | 0.43 | > 64 | > 64 | 32 (≈ 120 µM) | > 64 |  |  |  |  |  | IC50 [13]: 2.63 µM; MIC [7]: 16 µg/mL (≈ 60.1 µM); MIC [9]: 64 µg/mL (≈ 240 µM); MIC [10]: 16 µg/mL (≈ 60.1 µM)
12 | CC(=O)Nc1ccc(S(=O)(=O)c2ccc(N)cc2)cc1 [MONO-N-ACETYL DAPSONE] |  |  |  |  |  |  |  |  | 75.7 | 4.05 | 7.01 | 33.3 | 
13 | COC(=O)c1ccc(S(=O)(=O)c2ccc(N)cc2)cc1 |  |  |  |  |  |  |  |  | 149 | 13.8 | 11.8 | 147 | 
14 | Nc1ccc(S(=O)(=O)c2ccc(NCC(=O)O)cc2)cc1 [ACEDIASULFONE] |  |  |  |  |  |  |  | 1.22 | 37.1 | 0.82 | 0.87 | 17.8 | 
15 | Nc1ccc(S(=O)(=O)c2ccc(O)cc2)cc1 |  |  |  |  |  |  |  | 2.4 | 34.9 | 1.61 | 1.5 |  | I50 [20]: 32.2 µM
16 | COc1ccc(Cc2cnc(N)nc2N)cc1OCCCCN1C(=O)c2ccccc2C1=O | > 64 | > 64 | 0.061 | > 64 | > 64 | > 64 | > 64 |  |  |  |  |  | IC50 [13]: 1.76 µM; MIC [7]: > 64 µg/mL; MIC [9]: > 64 µg/mL; MIC [10]: > 64 µg/mL
17 | NNC(=O)c1ccc(S(=O)(=O)c2ccc(N)cc2)cc1 |  |  |  |  |  |  |  |  | 155 | 9.6 | 12.7 |  | I50 [20]: 76.5 µM
18 | CCNc1ccc(S(=O)(=O)c2ccc(N)cc2)cc1 |  |  |  |  |  |  |  | 3.16 | 41.7 | 1.48 | 2.75 |  | 
